Screens deposited in PubChem BioAssay by Johns Hopkins Ion Channel Center.
KCNK9 inh = KCNK9 potassium channel inhibitors, primary screen, HEK293 cells, thallium flux; Potassium channel subfamily K member 9 (Homo sapiens), Q9NPC2; FluxOR thallium flux fluorescence; hits give low values; B-score at 10 µM; 1.2% of 310,000 active;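 active = ratio B-score over 3 SD below the library mean, with starting fluorescence within 5 SD of its mean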;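 also: negative B-score means less thallium flux so channel inhibition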
KCNQ1 inh = inhibitors of human KCNQ1 channel, primary screen, cell-based, thallium flux, high-throughput. Potassium voltage-gated channel subfamily KQT member 1 (Homo sapiens), P51787. CHO-K1 KCNQ1, FluxOR thallium flux fluorescence; hits give high values. B-score at 10 µM. 1.3% of 310,000 active;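 active = compounds whose thallium flux B-score, printed positive for inhibition, exceeds three library SD while starting fluorescence stays within three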;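 also: channel opened by potassium depolarization with thallium stimulus after 20 min compound exposure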
KCNQ1 pot = potentiators or activators of KCNQ1 channel, primary screen, cell-based, thallium flux, high-throughput. CHO-K1 KCNQ1, thallium flux FluxOR fluorescence; hits give high values. B-score at 10 µM. 0.35% of 310,000 active. AID 2648, 2010;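 active = fluorescence ratio B-score, a plate-corrected score, at least three library SD, with initial intensity B-score within 5 SD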
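Assay system: CHO-K1 cells stably expressing KCNQ1; Medium: assay buffer with matched DMSO; Also added: K+/Tl+ depolarizing stimulus; Dosing: single dose; Timing: dye 90 min, compound 20 min, room temperature; Measured by: kinetic FluxOR thallium fluorescence, 10-s 1-Hz baseline, 110-s post-stimulus read; Read-out: peak-minus-minimum fluorescence over initial fluorescence, negative-control normalized, B-scored.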
hERG protect = hERG rescue from dofetilide block, primary screen, cell-based, CHO-hERG, FluxOR thallium flux, dofetilide IC70; activation (rescue from dofetilide block), less the hit threshold, % at 10 µM; dofetilide IC70 present; 0.51% of 310,000 active; Voltage-gated inwardly rectifying potassium channel KCNH2 (Homo sapiens), Q12809;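 active = activation above the mean of controls blocked by dofetilide plus 5 SD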;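 also: thallium influx through hERG after potassium depolarization seen as dye fluorescence rise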
Target sequence (Q12809 whole entry, looked up): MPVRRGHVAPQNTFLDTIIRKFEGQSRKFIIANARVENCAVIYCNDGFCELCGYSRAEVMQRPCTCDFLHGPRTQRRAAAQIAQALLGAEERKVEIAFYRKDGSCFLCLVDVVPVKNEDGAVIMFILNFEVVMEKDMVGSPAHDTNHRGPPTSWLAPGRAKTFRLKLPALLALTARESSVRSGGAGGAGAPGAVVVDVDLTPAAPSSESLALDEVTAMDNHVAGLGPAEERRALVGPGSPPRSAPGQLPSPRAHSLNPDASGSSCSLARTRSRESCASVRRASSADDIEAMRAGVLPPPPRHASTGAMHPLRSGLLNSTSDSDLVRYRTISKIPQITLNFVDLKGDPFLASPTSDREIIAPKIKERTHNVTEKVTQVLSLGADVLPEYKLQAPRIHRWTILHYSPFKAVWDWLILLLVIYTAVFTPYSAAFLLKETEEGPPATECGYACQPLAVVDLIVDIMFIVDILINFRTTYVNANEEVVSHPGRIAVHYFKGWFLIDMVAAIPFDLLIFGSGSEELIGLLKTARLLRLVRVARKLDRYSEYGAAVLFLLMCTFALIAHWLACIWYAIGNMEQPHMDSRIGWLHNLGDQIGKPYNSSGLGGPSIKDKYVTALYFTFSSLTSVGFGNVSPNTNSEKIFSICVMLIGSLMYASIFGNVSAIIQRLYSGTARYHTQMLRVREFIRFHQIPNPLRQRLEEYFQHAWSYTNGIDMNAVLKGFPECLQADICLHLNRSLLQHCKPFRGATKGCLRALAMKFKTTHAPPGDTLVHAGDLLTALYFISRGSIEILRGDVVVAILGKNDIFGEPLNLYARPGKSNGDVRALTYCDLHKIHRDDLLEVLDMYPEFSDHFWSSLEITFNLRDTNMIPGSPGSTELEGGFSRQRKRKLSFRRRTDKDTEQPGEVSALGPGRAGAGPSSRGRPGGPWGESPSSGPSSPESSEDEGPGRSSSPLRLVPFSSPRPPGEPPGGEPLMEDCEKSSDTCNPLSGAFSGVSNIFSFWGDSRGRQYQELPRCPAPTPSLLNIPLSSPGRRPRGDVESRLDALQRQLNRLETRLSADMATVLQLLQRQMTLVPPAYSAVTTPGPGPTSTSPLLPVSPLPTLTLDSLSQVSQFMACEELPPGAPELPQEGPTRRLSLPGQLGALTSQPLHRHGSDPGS
KCNK3 inh = human KCNK3 channel inhibitors, primary screen, CHO cells, FluxOR thallium flux, B-score; Potassium channel subfamily K member 3 (Homo sapiens), O14649; FluxOR fluorescence; hits give low values; B-score at 10 µM; 0.84% of 340,000 active; AID 602410, 2012;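 active = B-score under library mean minus 4 SD, starting fluorescence ratio at most library mean plus 5 SD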;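 also: more negative B-score means stronger inhibition of thallium flux through KCNK3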
Kir21 inh = inhibitors of mouse Kir2.1 inward-rectifier potassium channel. Inward rectifier potassium channel 2 (Mus musculus), P35561. HEK293-Kir2.1, FluxOR thallium flux fluorescence; hits give low values. B-score at 10 µM. 0.85% of 310,000 active. AID 1672, 2009;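 active = fluorescence ratio B-score at or below minus 3 SD of library scores, with starting-brightness B-score within 2 SD, cut at about -4.2 in these data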;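 also: channel flux triggered by added potassium and thallium sulfate stimulus; B-score of peak minus minimum fluorescence over baseline after thallium stimulus; more negative B-score means stronger Kir2.1 block with less thallium influx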
KCNQ1 block val = KCNQ1 potassium channel inhibitors, confirmation, cell-based, Tl flux, duplicate | shares compounds with KCNQ1 inh | KCNQ1 cell line, FluxOR thallium flux fluorescence | inhibition, % at 10 µM | 93% of 1,600 active | AID 588353, 2011;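 active = primary screen active, with duplicate mean exceeding buffer control mean plus 3 SD of buffer wells, cut at about 28% in these data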;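 also: 0% = buffer control ratio and 100% = XE991 inhibitor control ratio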
CHO KCNQ1 ctr = thallium flux effects in parental CHO cells, counter-screen for KCNQ1 inhibitor project, cell-based, Tl flux. shares compounds with KCNQ1 inh. parental CHO-K1, FluxOR thallium flux fluorescence ratio; hits give low values; zero means no signal rise above baseline. fluorescence ratio (Tl flux) at 10 µM. 21% of 1,600 active. AID 588366, 2011;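 active = mean of duplicate thallium-flux fluorescence ratios in parental host cells more than 5 SD below the buffer control mean, cut at about 0.38 in these data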;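 also: ratio is peak minus minimum fluorescence divided by baseline fluorescence; actives read low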
KCNQ1 APC inh = KCNQ1 channel inhibitors, confirmation, orthogonal assay, cell-based, automated electrophysiology. shares compounds with KCNQ1 inh. KCNQ1-CHO cells, automated patch clamp current. calls only at 10 µM. 20% of 490 active. AID 624120, 2012;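 active = KCNQ1 current drop exceeding 3 SD of negative control wells, seen in both duplicate runs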;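 also: steady state current during a 2 s step from -80 to +40 mV; negative values mean current inhibition and positive values mean potentiation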
KCNQ2 spec = KCNQ2 channel inhibition, selectivity assay for KCNQ1 inhibitor project, cell-based | KCNQ2 cells, FluxOR thallium flux fluorescence | AID 651746, 2012 | inhibition, % at 10 µM | 71% of 1,600 active | shares compounds with KCNQ1 inh;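 active = mean percent inhibition of the KCNQ2 thallium signal more than 5 SD above the buffer-only control wells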;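 also: KCNQ2 expressed in CHO cells; 0% = buffer control wells and 100% = XE-991 inhibitor control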
KCNQ1-KCNE1 inh = KCNQ1/KCNE1 channel inhibition, selectivity assay for KCNQ1 inhibitor project, CHO-K1 cells, thallium flux, FluxOR; shares compounds with KCNQ1 inh; FluxOR thallium flux fluorescence; inhibition, % at 10 µM; 77% of 1,600 active;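 active = mean percent inhibition of duplicate wells above the buffer-only control mean plus 3 SD of those controls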;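 also: 0% = buffer only wells and 100% = XE-991 inhibitor control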
Active calls of the source: *; i = inactive; nt = not tested or not shown; + = active, no number. A selection: hits, their analogues and other compounds. The true share with any hit is near 3.8%.

SMILES	KCNK9 inh	KCNQ1 inh	KCNQ1 pot	hERG protect	KCNK3 inh	Kir21 inh	KCNQ1 block val	CHO KCNQ1 ctr	KCNQ2 spec	KCNQ1-KCNE1 inh	others
O=C(Cc1nc2ccccc2[nH]1)c1ccc(Br)cc1	i	6*	i	-13	i	2.7	52*	0.46	72%*	51%*
S=C(NCCc1ccccc1)Nc1ccc(Cl)cc1Cl	i	7*	i	-7	i	-1.3	34*	0.49	i	i
Clc1ccc(-c2cc3ccccc3nc2N2CCCC2)cc1	i	12*	i	-9	i	-0.48	130*	0.4	83%*	167%*	KCNQ1 APC inh=i
O=C(COc1nncc2ccccc12)Nc1ccc(Br)cc1F	i	i	i	-3	i	-0.67	nt	nt	nt	nt
Cc1cccc2cc(CN(C(=S)NCC(C)C)C3CCCC3)c(=O)[nH]c12	i	i	i	-5	i	-0.4	nt	nt	nt	nt
Cc1nc(N2CCC(C)CC2)c2c(C)c(C(=O)Nc3ccc4c(c3)OCCO4)sc2n1	i	8*	i	-10	i	0.01	112*	0.42	120%*	92%*	KCNQ1 APC inh=i
Cc1ccc(/C=N/NC(=O)c2nc3nc(C)cc(C)n3n2)cc1	i	i	i	-6	i	0.08	nt	nt	nt	nt
O=C(O)c1cccc(S(=O)(=O)Nc2ccccc2Cc2ccccc2)c1	i	i	i	-6	i	0.1	nt	nt	nt	nt
COC(=O)c1ccc(COc2cc(O)c3c(c2)OC(C)(C)CC3=O)cc1	i	i	i	-6	i	0	nt	nt	nt	nt
COc1ccc(C(=O)NC(=S)NCCc2ccccc2)cc1	i	i	i	-11	i	-0.18	nt	nt	nt	nt
COc1cccc(N2CCc3c(C)nc4ccc(Cl)cc4c32)c1	i	6*	i	-22	i	-14*	102*	0.38	98%*	77%*	KCNQ1 APC inh=+
COc1ccc(CC2(C)OC(c3ccc(C)c([N+](=O)[O-])c3)=NN2C(C)=O)cc1 (stereo unspecified)	i	i	i	-12	i	-2.1	nt	nt	nt	nt
COc1cc(C(=O)COC(=O)C2CCN(c3ccc(C(F)(F)F)cn3)CC2)ccc1OC(F)F	i	6*	i	-17	i	0.17	62*	0.48	115%*	62%*
S=c1[nH]nc(-c2ccccc2Cl)n1Cc1ccccc1	i	i	i	-10	i	-2	nt	nt	nt	nt
COc1ccc(-c2csc3ncnc(N4CCN(S(=O)(=O)c5cccs5)CC4)c23)cc1	i	8*	i	-21	i	0.14	84*	0.43	100%*	76%*
CC(=O)c1c(N2CCN(C)CC2)nc(=S)n(Cc2ccccc2)c1C	i	i	i	-3	i	0.14	nt	nt	nt	nt
N#Cc1c(N)nc2c(c1N)CC(=O)N2c1ccc(Cl)cc1	i	i	i	0	i	0.08	nt	nt	nt	nt
O=[N+]([O-])c1ccc2nc(SCc3ccccc3Cl)sc2c1	i	15*	i	-20	i	0.07	106*	0.42	117%*	116%*	KCNQ1 APC inh=i
Cc1ccc(C(=O)NCC(C)NC(=O)c2ccc(C)c([N+](=O)[O-])c2)cc1[N+](=O)[O-] (stereo unspecified)	i	i	i	-14	i	0.53	nt	nt	nt	nt
Cc1cc(C)n(-c2nc3ccccc3n3cnnc23)n1	i	i	i	0	i	0	nt	nt	nt	nt
CCOC(=O)c1cc(C(C)(C)C)oc1CNC(=O)c1c(C)oc2c1CCCC2	i	10*	i	-23	i	-0.02	141*	0.38	120%*	142%*	KCNQ1 APC inh=i
CCOC(=O)c1c(C)[nH]c(C(=O)COC(=O)CNS(=O)(=O)c2ccc(C)cc2)c1C	nt	nt	nt	nt	i	nt	nt	nt	nt	nt
CC(=O)Nc1ccc(S(=O)(=O)N=S(C)(C)=O)cc1	i	i	i	-2	i	0.41	nt	nt	nt	nt
COc1ccc(-c2nc3cc(C)ccn3c2NCc2ccc3c(c2)OCO3)cc1	i	7*	i	-25	i	-1.4	98*	0.46	89%*	136%*	KCNQ1 APC inh=i
CC(C)NC(=O)c1sc2nc(-c3cccs3)cc(-c3cccs3)c2c1N	i	6*	i	-10	nt	2	198*	0.28*	i	i
O=[N+]([O-])c1ccn(-c2nc(-c3ccccc3)cc(C(F)(F)F)n2)n1	i	i	i	-3	i	0	nt	nt	nt	nt
c1ccc(CN2CCN(c3nc(-c4ccccn4)nc4ccccc34)CC2)cc1	i	i	i	-6	i	-0.91	nt	nt	nt	nt
Cc1cccc(-c2noc(CN(C)S(=O)(=O)c3cc(Cl)ccc3Cl)n2)c1	-8*	8*	i	-7	i	-0.46	+	0.35*	i	i
Cc1cccc(C)c1OCc1cc(C(=O)N2CCN(c3ccccc3)CC2C)no1 (stereo unspecified)	i	8*	i	-14	i	-1	86*	0.38*	117%*	120%*
O=C(Nc1cccc(Cl)c1)N1CCSc2cc(Cl)ccc21	i	9*	i	-17	i	0.06	119*	0.45	111%*	68%*
